# Measured values pooled from the literature.
# Compare with care: the assays were run in different laboratories.
# BDKRB1: B1 bradykinin receptor (BDKRB1, Homo sapiens, UniProt P46663)
# FAAH: Fatty-acid amide hydrolase 1 (FAAH, Homo sapiens, UniProt O00519)
Structure (SMILES),target,test,setting,inhibition [%]
c1ccc(C(NCCNC(c2ccccc2)c2ccccc2)c2ccccc2)cc1,BDKRB1,cell-free assay,10 µM,-4
COCc1c(-c2cc3cc(C)cc(OC)c3s2)c2c(N)ncnn2c1CN1CCNC(=O)C1,"Prostaglandin G/H synthase 1 (PTGS1, Homo sapiens, UniProt P23219)","enzyme activity, inhibitor",10 µM,-15
C[C@H](C(=O)N[C@H]1COc2ccccc2[C@@H]1S(C)(=O)=O)c1ccc(F)cc1,BDKRB1,cell-free assay,10 µM,7
COc1ccc(N(C)C(=O)Oc2nsnc2N2CCCCC2)cc1,FAAH,"enzyme activity, inhibitor","10 µM, cell membranes",17
COc1ccc(S(=O)(=O)N(CC(=O)NO)CC(C)C)cc1,"Stromelysin-1 (MMP3, Homo sapiens, UniProt P08254)","enzyme activity, inhibitor",0.1 µM,80
C#Cc1n[nH]c2c(-c3cn([C@@H](C)c4ccccn4)c(=O)[nH]c3=O)cc(F)cc12,"Receptor-type tyrosine-protein kinase FLT3 (FLT3, Homo sapiens, UniProt P36888)","enzyme activity, inhibitor",0.1 µM,6.2
O=C(Nc1cccnn1)N1CCN([C@@H]2CCOc3cc(C(F)(F)F)ccc32)CC1,"Gastrin/cholecystokinin type B receptor (CCKBR, Homo sapiens, UniProt P32239)",cell-free assay,20 µM,-15
CN(C(=O)Oc1nsnc1N1CCOCC1)C1CCCCCCC1,FAAH,"enzyme activity, inhibitor","10 µM, cell membranes",18
